Source: PubChem BioAssay
The source made the active and inactive calls.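 How the source made its calls, unless noted: active means inhibition of the reporter signal at or above 50%; inactive means inhibition below 50%.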

Experiments:
[1] = inhibitors of TNFa-induced NFkB p65 translocation, primary screen, imaging, HUVEC, MLSMR starter and 10KST1 sets (AID 438;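 active means inhibition above 20% together with a positive visual image hit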;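 further: compound added about 3h40 before a 20 min TNFalpha stimulation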;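 on inhibition: signal is the nuclear over cytoplasmic p65 intensity ratio per well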); settings: HUVEC TNFa-induced p65 nuclear translocation; cell count: measured here: nuclei count (cytotoxicity indicator), at 2.08 µM; inhibition: at 2 µM, stronger effect = higher value, 0% TNFa-plus-vehicle, 100% no-TNFa wells
[2] = reduction of polyQ htt aggregates in cells – imaging, exon1htt(103Q)mCFP cells, high-content imaging, primary screen (AID 483;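 active means visual image review flags a hit and inhibition of aggregation exceeds 20%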;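 further: compound exposure lasted 3 days before fixation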;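 on nuclei count: percent of the per-plate median nuclei count of sample wells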); settings: exon1htt(103Q)mCFP cell line, aggregate imaging, at 2 µM; inhibition of aggregation: stronger effect = higher value; nuclei count: measured here: cell count, toxicity
[3] = endothelial E-selectin expression blockers – imaging, HUVEC, immunofluorescence, MLSMR starter and 10KST1 sets, primary screen (AID 487;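 active means visually confirmed hit in the image check and inhibition above 20%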;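 on inhibition: signal is fraction of cell area covered by stained E-selectin grains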;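 on nuclei count: 100% = median nuclei count of all wells on the same plate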); settings: HUVEC TNFalpha-induced E-selectin immunofluorescence imaging, at 2 µM; inhibition: stronger effect = higher value; nuclei count: measured here: cell number, toxicity
[4] = molecular target: Voltage-gated potassium channel subunit beta-2 (Rattus norvegicus) (UniProt P62483); experiment: inhibitors of rat Kvbeta2 reductase activity – biochemical, NADPH fluorescence, primary screen (AID 622;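 active means fluorescence slope higher than the sample average by over 3 SD, cut at about -0.22 in these data, passing the limit was not always enough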;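 further: slope of raw intensity against log time taken from 70 to 1610 s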); settings: recombinant KvBeta, 4-cyanobenzaldehyde reduction, at 10 µM, stronger effect = higher value
Chain of Voltage-gated potassium channel subunit beta-2 (Rattus norvegicus) (P62483 whole entry, looked up): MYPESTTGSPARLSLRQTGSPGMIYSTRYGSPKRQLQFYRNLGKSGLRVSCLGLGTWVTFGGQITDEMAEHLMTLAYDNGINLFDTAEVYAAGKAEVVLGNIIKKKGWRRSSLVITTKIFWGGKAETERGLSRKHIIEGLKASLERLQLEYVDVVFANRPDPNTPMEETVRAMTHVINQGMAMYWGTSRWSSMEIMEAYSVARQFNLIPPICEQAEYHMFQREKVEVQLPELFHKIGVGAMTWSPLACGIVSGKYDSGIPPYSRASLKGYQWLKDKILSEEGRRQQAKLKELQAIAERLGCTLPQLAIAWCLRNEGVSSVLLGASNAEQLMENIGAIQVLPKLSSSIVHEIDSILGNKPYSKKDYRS

[5] = molecular target: Voltage-gated potassium channel subunit beta-2 (Rattus norvegicus) (UniProt P62483); experiment: enhancers of rat Kvbeta2 NADPH turnover – biochemical, NADPH fluorescence, primary screen (AID 623;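 active means NADPH fluorescence slope more negative than the mean of all samples by about 3 SD, 99.7% confidence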;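 further: fluorescence intensity change per second fitted from 20 to 320 s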); settings: Recombinant KvBeta, NADPH fluorescence decrease slope, 10 min; at 10 µM; stronger effect = lower value
[6] = molecular target: Alpha-2C adrenergic receptor (Homo sapiens) (UniProt P18825); experiment: compounds altering alpha2C-coupled GIRK flux – cell-based, HEK293 alpha2C/GIRK1/2, thallium flux, primary screen (AID 624;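 active means fluorescence slope after compound addition differing from the mean of all screened samples at 99.7% confidence, in either direction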;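 further: slope of fluorescence ratio to pre-addition baseline per second over 15 to 24 s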); settings: thallium flux BTC fluorescence, at 10 µM, actives lie on both sides
Chain of Alpha-2C adrenergic receptor (Homo sapiens) (P18825 whole entry, looked up): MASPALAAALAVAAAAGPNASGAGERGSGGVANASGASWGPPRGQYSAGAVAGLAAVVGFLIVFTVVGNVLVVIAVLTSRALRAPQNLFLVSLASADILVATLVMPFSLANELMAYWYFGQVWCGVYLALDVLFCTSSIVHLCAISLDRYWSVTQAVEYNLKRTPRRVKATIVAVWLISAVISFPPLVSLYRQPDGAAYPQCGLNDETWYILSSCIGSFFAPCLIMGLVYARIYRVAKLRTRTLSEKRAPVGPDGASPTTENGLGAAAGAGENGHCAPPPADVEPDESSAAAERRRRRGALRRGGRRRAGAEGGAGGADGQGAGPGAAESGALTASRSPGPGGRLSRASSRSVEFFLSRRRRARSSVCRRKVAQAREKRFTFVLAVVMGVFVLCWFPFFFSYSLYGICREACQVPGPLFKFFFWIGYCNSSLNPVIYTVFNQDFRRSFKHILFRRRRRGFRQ

[7] = inhibitors of larval lipid processing in zebrafish, primary screen, whole organism, PED6 fluorescence, gall bladder and intestine (AID 686;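 active means a full or partial loss of lipid-probe fluorescence in the fish gall bladder, intestine or both, judged by eye; inactive means no fluorescence loss, or compound toxic to the fish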;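 further: larvae 5 to 7 days old with five fish per well; signal comes from phospholipase A2 cleavage of quenched PED6 carried via bile; overnight exposure to compound and PED6 before scoring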); settings: Zebrafish larvae PED6 lipid processing, fluorescence scoring; screened at 20 µM (by protocol)
Summary of the method: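 Also added: quenched phospholipase substrate PED6, 100 nM final, ingested by larvae; System: zebrafish larvae, 5-7 d; Quantity: 5 larvae per well; Compound: 20 µM single dose; Schedule: overnight compound and PED6 incubation; Read-out: visual per-well fluorescence inhibition score; Measured by: By-eye fluorescence microscopy; Medium: E3.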

[8] = blockers of RIG-like receptor reporter activation – cell-based, Sendai virus stimulus, luciferase, 10K MLSCN set, TLR/RLR signaling modifier project, primary screen (AID 602276;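 active means inhibition at or above 50% at 10 µM; inactive means inhibition below 50%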;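 further: firefly luciferase from ISG56 promoter only with Renilla not read in this screen; 0% = Sendai virus plus DMSO and 100% = medium plus DMSO without virus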); settings: HEK293 RL24 IRF3 luciferase reporter, at 10 µM, stronger effect = higher value
[9] = TLR3 IRF3 reporter activation blockers – cell-based, poly I:C stimulus, luciferase, 10K MLSCN set, primary screen (AID 602277); settings: HEK293-TLR3 RL24 IRF3 luciferase reporter, at 10 µM, stronger effect = higher value

Compound	cell count [1]	inhibition [1]	inhibition of aggregation [2]	nuclei count [2] [%]	inhibition [3]	nuclei count [3] [%]	fluorescence slope [4]	NADPH fluorescence slope [5]	slope [6]	outcome [7]	inhibition [8]	inhibition [9]
COC(=O)Nc1sccc1C(=O)Nc1sccc1C(=O)OC	330	-0.2% (inactive)	23.3% (inactive)	96.8	17.9% (inactive)	95.9	-0.431 (inactive)	-3.4e-05 (inactive)	0.00336 (inactive)	inactive	1.3% (inactive)	-4.09% (inactive)
O=C(CSc1ncn[nH]1)NC1CC2CCC1C2 (stereo not given)	264	-16.8% (inactive)	17% (inactive)	80.8	56.4% (inactive)	53	-0.448 (inactive)	-3.5e-05 (inactive)	0.00492 (inactive)	inactive	2.17% (inactive)	7.86% (inactive)
COc1ccccc1N(CC(=O)NC1CCCC1)C(=O)c1csnn1	723	-1.7% (inactive)	10.7% (inactive)	109	-49.4% (inactive)	126	-0.365 (inactive)	-2.7e-05 (inactive)	0.00495 (inactive)	inactive	-0.44% (inactive)	1.68% (inactive)
O=C(C1CCCO1)N1CCN(S(=O)(=O)c2ccccc2)CC1 (stereo not given)	328	4% (inactive)	3.2% (inactive)	86.5	-28.4% (inactive)	102	-0.439 (inactive)	-8.1e-05 (inactive)	0.00532 (inactive)	inactive	12.6% (inactive)	12.9% (inactive)
O=C(O)CCC(=O)NC1CCCCC1NC(=O)CCC(=O)O (stereo not given)	488	4% (inactive)	-8.6% (inactive)	104	-189% (inactive)	129	-0.394 (inactive)	-6.2e-05 (inactive)	0.00623 (inactive)	inactive	5.12% (inactive)	3.98% (inactive)
Cn1c(=O)[nH]c(=O)c2c1nc(N1CCOCC1)n2CC(O)COc1ccc2ccccc2c1 (stereo not given)	438	-4.5% (inactive)	10.8% (inactive)	107	-54.4% (inactive)	120	-0.44 (inactive)	-3.2e-05 (inactive)	0.00556 (inactive)	inactive	15.8% (inactive)	19.3% (inactive)
Cn1c(CSc2nc3ccccc3s2)nnc1SCC(=O)NCCN1CCOCC1	487	4.5% (inactive)	-3.4% (inactive)	94.1	-23% (inactive)	125	-0.409 (inactive)	-8.1e-06 (inactive)	0.00477 (inactive)	inactive	-5.77% (inactive)	13.9% (inactive)
O=C(CSc1ccccc1C(=O)NCCCN1CCCC1=O)NCc1ccco1	463	3.8% (inactive)	-6.6% (inactive)	98.6	-81.8% (inactive)	118	-0.358 (inactive)	-4.3e-05 (inactive)	0.00452 (inactive)	inactive	11.7% (inactive)	12.7% (inactive)
O=C(O)c1ccc(CSc2ncn[nH]2)cc1	352	-2.9% (inactive)	-12.6% (inactive)	108	-14.9% (inactive)	114	-0.42 (inactive)	-2.8e-05 (inactive)	0.00649 (inactive)	inactive	6.95% (inactive)	1.16% (inactive)
COc1ccc(OC)c(NC(=O)C23CCC(C)(C(=O)C2)C3(C)C)c1 (stereo not given)	512	-4.8% (inactive)	4.8% (inactive)	98.5	-103% (inactive)	125	-0.455 (inactive)	-0.00015 (inactive)	0.00548 (inactive)	inactive	12.9% (inactive)	26.7% (inactive)
Cc1nn(Cc2ccccc2)c2c1C(c1ccncc1)C(C#N)=C(N)O2 (stereo not given)	273	-1.3% (inactive)	17.9% (inactive)	62.3	-58.9% (inactive)	97.3	-0.381 (inactive)	-5.9e-05 (inactive)	0.0052 (inactive)	inactive	2.54% (inactive)	0.489% (inactive)
Cc1ccc(Nc2nc(N)nc(CN3CCN(Cc4ccc5c(c4)OCO5)CC3)n2)cc1	385	4.6% (inactive)	54.3% (active)	91.6	-82.2% (inactive)	102	-0.367 (inactive)	-4.6e-05 (inactive)	0.00487 (inactive)	inactive	1.9% (inactive)	7.26% (inactive)
COc1ccc(/C=N/n2c(SC)nnc2-c2ccccc2)cc1C	384	-0.9% (inactive)	6.2% (inactive)	103	-68.1% (inactive)	117	-0.384 (inactive)	-2e-05 (inactive)	0.00536 (inactive)	inactive	2.46% (inactive)	-2.96% (inactive)
Cc1nnc(NC(=O)C2CCCO2)s1 (stereo not given)	345	5.2% (inactive)	-9.5% (inactive)	97.4	-105% (inactive)	104	-0.467 (inactive)	-4.2e-05 (inactive)	0.00593 (inactive)	active; weak signal in gallbladder only	6.24% (inactive)	6.47% (inactive)
COC(=O)CSc1nnc(-c2ccc(OC)cc2OC)o1	609	6.3% (inactive)	6.1% (inactive)	109	44.6% (inactive)	90.8	-0.397 (inactive)	-5.2e-05 (inactive)	0.00519 (inactive)	inactive	13.1% (inactive)	10.4% (inactive)
COCC(=O)n1nc(NCc2ccc(OC)cc2)nc1NCc1ccc(OC)cc1	614	2% (inactive)	-19.7% (inactive)	101	-25.2% (inactive)	96.2	-0.377 (inactive)	-6e-05 (inactive)	0.00518 (inactive)	inactive	10.6% (inactive)	8.87% (inactive)
O=C(OC1CCc2ccccc2C1=O)c1ccccc1O (stereo not given)	304	3.8% (inactive)	-0.1% (inactive)	100	-86.8% (inactive)	106	-0.386 (inactive)	-5.3e-05 (inactive)	0.00569 (inactive)	inactive	-5.07% (inactive)	-40.5% (inactive)
CC(C)(C)c1ccc(C(=O)N2CCC(C(=O)NCc3ccncc3)CC2)cc1	344	-5.2% (inactive)	-12.2% (inactive)	108	-64.8% (inactive)	113	-0.368 (inactive)	-4.7e-05 (inactive)	0.00471 (inactive)	inactive	-14.5% (inactive)	-39% (inactive)
COc1cccc(N2C(=O)N(c3ccccc3Cl)C3CS(=O)(=O)CC32)c1 (stereo not given)	366	-0.4% (inactive)	-6% (inactive)	118	-47.6% (inactive)	122	-0.336 (inactive)	-1.8e-05 (inactive)	0.00497 (inactive)	inactive	15.6% (inactive)	20% (inactive)
COc1ccc(-n2ncc3c(NCc4cccs4)ncnc32)cc1	424	3.9% (inactive)	-20.1% (inactive)	98.4	-94.5% (inactive)	106	-0.36 (inactive)	-2e-06 (inactive)	0.00593 (inactive)	inactive	-24.5% (inactive)	-70.4% (inactive)
